Test results reported in ChEMBL document CHEMBL3407371, “Elimination of a cholecystokinin receptor agonist 'trigger' in an effort to develop positive allosteric modulators without intrinsic agonist activity” (Bioorg Med Chem Lett, 2015).
Activity calls are given as the source filed them. The rule behind the calls is not given here.

Legend:
[1] = molecular target: T1, Cholecystokinin receptor type A (Homo sapiens, UniProt P32238, L356H); assay type: cell-based, CHO
[2] = molecular target: T2, Cholecystokinin receptor type A (Homo sapiens, UniProt P32238); test: Activity at CCK1R (unknown origin) expressed in CHO cells assessed as stimulation of intracellular calcium responses; assay type: functional, cell-based
T2 sequence (P32238 whole entry): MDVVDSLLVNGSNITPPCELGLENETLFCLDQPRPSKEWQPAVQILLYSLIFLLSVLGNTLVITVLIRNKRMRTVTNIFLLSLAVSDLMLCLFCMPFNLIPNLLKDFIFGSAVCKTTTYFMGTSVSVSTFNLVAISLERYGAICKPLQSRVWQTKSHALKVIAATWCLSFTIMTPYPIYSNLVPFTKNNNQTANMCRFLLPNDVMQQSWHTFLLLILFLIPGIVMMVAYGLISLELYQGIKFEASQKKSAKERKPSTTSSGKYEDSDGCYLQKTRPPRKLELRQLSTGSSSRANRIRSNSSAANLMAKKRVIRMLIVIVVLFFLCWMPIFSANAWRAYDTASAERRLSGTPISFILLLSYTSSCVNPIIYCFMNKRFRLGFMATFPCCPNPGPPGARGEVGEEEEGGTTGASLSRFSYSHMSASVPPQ
Outline: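 Intact CHO cell lines stably expressing CCK1R or CCK2R; intracellular calcium measured after adding compound alone. Peak responses and EC50 values taken from concentration-response curves. Duplicate determinations, at least three independent experiments, means ± S.E.M.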

[3] = molecular target: T3, Cholecystokinin receptor type A (Homo sapiens, UniProt P32238, T117V/T118S); assay type: cell-based, CHO
T3 sequence (P32238 whole entry T117V/T118S): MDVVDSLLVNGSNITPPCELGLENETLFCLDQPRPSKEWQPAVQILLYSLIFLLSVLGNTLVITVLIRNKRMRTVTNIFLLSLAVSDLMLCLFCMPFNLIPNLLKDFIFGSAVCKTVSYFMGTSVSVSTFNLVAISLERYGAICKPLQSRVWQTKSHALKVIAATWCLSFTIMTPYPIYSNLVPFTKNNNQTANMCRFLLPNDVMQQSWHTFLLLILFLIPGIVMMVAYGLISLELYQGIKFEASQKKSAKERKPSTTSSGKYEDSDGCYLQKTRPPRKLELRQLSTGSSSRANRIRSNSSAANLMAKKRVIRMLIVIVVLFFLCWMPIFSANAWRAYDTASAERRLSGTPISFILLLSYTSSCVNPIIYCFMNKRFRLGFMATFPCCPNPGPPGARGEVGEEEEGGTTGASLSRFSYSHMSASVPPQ

[4] = molecular target: T4, Cholecystokinin receptor type A (Homo sapiens, UniProt P32238); assay type: cell-based; conditions: cho
[5] = molecular target: T5, Cholecystokinin receptor type A (Homo sapiens, UniProt P32238, N98T); assay type: cell-based, CHO
T5 sequence (P32238 whole entry N98T): as the sequence (P32238 whole entry T117V/T118S) above, with N98T, V117T, S118T counted along it

[6] = molecular target: T4, Cholecystokinin receptor type A; assay type: cell-based; conditions: cho; remark: listed apart in the source
[7] = molecular target: T4, Cholecystokinin receptor type A; assay type: cell-based; conditions: cho; remark: listed apart in the source
[8] = molecular target: T5, Cholecystokinin receptor type A; assay type: cell-based, CHO; remark: listed apart in the source
[9] = molecular target: T6, Gastrin/cholecystokinin type B receptor (Homo sapiens, UniProt P32239); assay type: cell-based, CHO
T6 sequence (P32239 whole entry): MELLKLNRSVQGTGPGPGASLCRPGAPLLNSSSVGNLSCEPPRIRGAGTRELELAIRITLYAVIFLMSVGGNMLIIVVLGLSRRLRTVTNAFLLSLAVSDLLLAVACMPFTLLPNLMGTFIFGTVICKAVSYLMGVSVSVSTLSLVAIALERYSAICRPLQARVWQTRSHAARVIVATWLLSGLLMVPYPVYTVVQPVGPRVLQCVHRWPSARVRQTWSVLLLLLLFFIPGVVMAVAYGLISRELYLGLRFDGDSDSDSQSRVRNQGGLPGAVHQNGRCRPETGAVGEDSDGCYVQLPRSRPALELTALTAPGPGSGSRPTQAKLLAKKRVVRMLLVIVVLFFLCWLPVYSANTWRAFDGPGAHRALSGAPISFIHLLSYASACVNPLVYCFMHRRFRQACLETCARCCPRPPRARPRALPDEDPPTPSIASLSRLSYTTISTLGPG

[10] = molecular target: T7, Cholecystokinin receptor type A (Homo sapiens) (UniProt P32238); conditions: CHO, 1 uM
T7 sequence (whole entry): T2 sequence (P32238 whole entry)

[11] = molecular target: T1, Cholecystokinin receptor type A; assay type: cell-based, CHO; remark: listed apart in the source
[12] = molecular target: T3, Cholecystokinin receptor type A; assay type: cell-based, CHO; remark: listed apart in the source
[13] = molecular target: T8, Gastrin/cholecystokinin type B receptor (Homo sapiens) (UniProt P32239); test: Activity at CCK2R (unknown origin) expressed in CHO cells assessed as stimulation of intracellular calcium responses; assay type: functional, cell-based
T8 sequence (whole entry): T6 sequence (P32239 whole entry)
Outline: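 Intact CHO cell lines stably expressing CCK1R or CCK2R; intracellular calcium measured after adding compound alone. […] Peak responses and EC50 values taken from concentration-response curves. Duplicate determinations, at least three independent experiments, means ± S.E.M.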

[14] = molecular target: T6, Gastrin/cholecystokinin type B receptor; assay type: cell-based, CHO; remark: listed apart in the source
[15] = molecular target: T2, Cholecystokinin receptor type A; assay type: functional, cell-based; conditions: cho
[16] = molecular target: T2, Cholecystokinin receptor type A; assay type: cell-based, CHO
[17] = molecular target: T2, Cholecystokinin receptor type A; assay type: cell-based, CHO; remark: listed apart in the source
[18] = molecular target: T6, Gastrin/cholecystokinin type B receptor; assay type: cell-based, CHO; remark: listed apart in the source

T1 sequence (P32238 whole entry L356H): as the sequence (P32238 whole entry T117V/T118S) above, with V117T, S118T, L356H counted along it

SMILES | IC50 [1] [nM] | EC50 [2] [nM] | IC50 [3] [nM] | IC50 [4] [nM] | IC50 ([5]; read-out: IC50) [nM] | IC50 [6] [nM] | IC50 [7] | IC50 [8] [nM] | IC50 [9] [nM] | inhibition [10] | IC50 [11] [nM] | IC50 [12] [nM] | Activity [13] | IC50 [14] [nM] | IC50 ([5]; cho) | EC50 [15] | IC50 [16] [nM] | IC50 [17] [nM] | IC50 [18] [nM]
COc1ccc(N(C)C(=O)CN2C(=O)C(NC(=O)Nc3ccccc3)C(=O)N(c3ccccc3)c3ccccc32)cc1 (stereo not given) | 233 | 90 | 334 | 151 | 875 | > 1000 | Not Active | 40.3 | 48.6 | inactive | 153 | 50.2 | inactive | 20.3 |  |  |  |  | 
O=C(CN1C(=O)C(NC(=O)Nc2ccccc2)C(=O)N(c2ccccc2)c2ccccc21)Nc1ccccc1 (stereo not given) |  |  |  |  |  |  | Not Active |  |  | inactive |  |  | inactive |  | Not Active |  |  |  | 
CC(C)N(C(=O)CN1C(=O)[C@H](NC(=O)Nc2cccc(C(=O)O)c2)C(=O)N(c2ccccc2)c2ccccc21)c1ccccc1 |  | 0.8 |  |  |  |  |  |  | 5.6 |  |  |  | inactive |  |  | Not Active | 128 | 105 | 2.7
